Assay [1] concerns Mycobacterium tuberculosis. In words: Antimycobacterial activity against Mycobacterium tuberculosis H37Rv assessed as growth inhibition […] by Lowenstein-Jensen agar dilution method. Type of assay: functional. The gist of the method: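 Test compounds dissolved in DMSO and added to liquid Lowenstein-Jensen medium at 25, 12.5, 6.25, 3.12 and 1.56 dilutions. Medium sterilised by inspissation, then tubes held 37 °C for 24 h. H37Rv (harvested into 0.85% saline) streaked at 5 × 10⁴ bacilli/tube and incubated at 37 °C. Growth checked at 12, 22 and 28 days against medium-only controls. MIC taken as no colonies or <20 colonies.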

Assay [2] relates to Mycobacterium tuberculosis. In words: Antimycobacterial activity against Mycobacterium tuberculosis H37Rv assessed as growth inhibition at 6.25 ug/ml measured within 10 days by BACTEC MGIT method. The class given is functional. The settings on record: 240 h. The gist of the method: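 Primary single-concentration screen at 6.25 in MGIT tubes containing modified Middlebrook 7H9 broth. H37Rv inoculum was 10⁴–10⁷ CFU/mL, […]. Incubated at 37 °C in the BACTEC MGIT instrument until positive, read daily from day 2. Fluorescence was judged under UV beside positive control and uninoculated tubes. Result scored as % inhibition.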

Assay [3] concerns Vero. Description: Cytotoxicity against African green monkey Vero cells assessed as cell viability after 72 hrs by MTT assay. Type of assay: cell-based. The settings on record: Chlorocebus sabaeus.

Molecules are shown by their SMILES. Converted amounts (≈) assume the structure as drawn. Where only a bound is given, the exact number is not on record here.

In the case of `CN1CCN(c2nc(Oc3ccc(C#N)cn3)nc(-c3ccc(N4C(=O)CSC4c4ccc(Br)cc4)cc3)n2)CC1` (configuration not stated), the MIC99 in assay [1] amounted to 62.5 µg/mL (≈ 99.3 µM).
On the same count and under the same terms, the result for `CN1CCN(c2nc(Oc3ccc(C#N)cc3)nc(-c3ccc(N4C(=O)CSC4c4ccccc4)cc3)n2)CC1` (configuration not stated) reads 200 µg/mL (≈ 364 µM).
In the case of `CN1CCN(c2nc(Oc3ccc(C#N)cn3)nc(-c3ccc(N4C(=O)CSC4c4ccccc4)cc3)n2)CC1` (configuration not stated), the MIC99 in assay [1] came out at 125 µg/mL (≈ 227 µM).
As to `CN1CCN(c2nc(Oc3ccc(C#N)cn3)nc(-c3ccc(N4C(=O)CSC4c4ccc(F)cc4)cc3)n2)CC1` (configuration not stated), in assay [2], the inhibition at 6.25 µg/mL was found to be 99%. Further, the MIC99 in assay [1] turned out to be 6.25 µg/mL (≈ 11 µM). For the same molecule, the IC50 in assay [3] was greater than 62.5 µg/mL.
Consider `CN1CCN(c2nc(Oc3ccc(C#N)cc3)nc(-c3ccc(N4C(=O)CSC4c4ccc(O)cc4)cc3)n2)CC1` (configuration not stated), for which the inhibition at 6.25 µg/mL in assay [2] amounted to 99%. The MIC99 in assay [1] is 12.5 µg/mL (≈ 22.1 µM). The IC50 in assay [3] is greater than 62.5 µg/mL.
As for `CN1CCN(c2nc(Oc3ccc(C#N)cc3)nc(-c3ccc(N4C(=O)CSC4c4ccc(F)cc4)cc3)n2)CC1` (configuration not stated), the MIC99 in assay [1] was 100 µg/mL (≈ 176 µM).
In the case of `COc1ccc(C2SCC(=O)N2c2ccc(-c3nc(Oc4ccc(C#N)cn4)nc(N4CCN(C)CC4)n3)cc2)cc1` (configuration not stated), the inhibition at 6.25 µg/mL in assay [2] worked out at 99%. Also, in assay [1], the MIC99 came out at 6.25 µg/mL (≈ 10.8 µM). In assay [3], the IC50 was greater than 62.5 µg/mL.
For the molecule `CN1CCN(c2nc(Oc3ccc(C#N)cc3)nc(-c3ccc(N4C(=O)CSC4c4ccc(Cl)cc4)cc3)n2)CC1` (configuration not stated), in assay [1], the MIC99 was 62.5 µg/mL (≈ 107 µM).
As for `CN1CCN(c2nc(Oc3ccc(C#N)cn3)nc(-c3ccc(N4C(=O)CSC4c4ccc(Cl)cc4)cc3)n2)CC1` (configuration not stated), the MIC99 in assay [1] was determined as 100 µg/mL (≈ 171 µM).
`CN1CCN(c2nc(Oc3ccc(C#N)cn3)nc(-c3ccc(N4C(=O)CSC4c4ccc([N+](=O)[O-])cc4)cc3)n2)CC1` (configuration not stated): the MIC99 in assay [1] stood at 100 µg/mL (≈ 168 µM).
In the case of `CN1CCN(c2nc(Oc3ccc(C#N)cc3)nc(-c3ccc(N4C(=O)CSC4c4ccc([N+](=O)[O-])cc4)cc3)n2)CC1` (configuration not stated), the MIC99 in assay [1] was 100 µg/mL (≈ 168 µM).
As to `CO[C@H]1/C=C/O[C@@]2(C)Oc3c(C)c(O)c4c(O)c(c(/C=N/N5CCN(C)CC5)c(O)c4c3C2=O)NC(=O)/C(C)=C\C=C\[C@H](C)[C@H](O)[C@@H](C)[C@@H](O)[C@@H](C)[C@H](OC(C)=O)[C@@H]1C` [RIFAMPIN], the MIC99 in assay [1] is 0.25 µg/mL (≈ 0.304 µM). For the same molecule, the IC50 in assay [3] was greater than 62.5 µg/mL.
In the same order, the values of `NNC(=O)c1ccncc1` [ISONIAZID] are 0.2 µg/mL (≈ 1.46 µM) and greater than 62.5 µg/mL.
As to `COc1ccc(C2SCC(=O)N2c2ccc(-c3nc(Oc4ccc(C#N)cc4)nc(N4CCN(C)CC4)n3)cc2)cc1` (configuration not stated), the MIC99 in assay [1] was found to be 25 µg/mL (≈ 43.1 µM). Further, the IC50 in assay [3] is greater than 62.5 µg/mL.
Taken in the same sequence, the figures for `CC[C@@H](CO)NCCN[C@@H](CC)CO` [ETHAMBUTOL] were 3.12 µg/mL (≈ 15.3 µM) and greater than 62.5 µg/mL.
Taken in the same sequence, the figures for `NC(=O)c1cnccn1` [PYRAZINAMIDE] were 6.25 µg/mL (≈ 50.8 µM) and greater than 62.5 µg/mL.
Taken in the same sequence, the figures for `CN1CCN(c2nc(Oc3ccc(C#N)cc3)nc(-c3ccc(N4C(=O)CSC4c4ccc(Br)cc4)cc3)n2)CC1` (configuration not stated) were 25 µg/mL (≈ 39.8 µM) and greater than 62.5 µg/mL.
On to `CN1CCN(c2nc(Oc3ccc(C#N)cn3)nc(-c3ccc(N4C(=O)CSC4c4ccc(O)cc4)cc3)n2)CC1` (configuration not stated), for which the inhibition at 6.25 µg/mL in assay [2] worked out at 99%. Further, the MIC99 in assay [1] came out at 3.12 µg/mL (≈ 5.51 µM). Moreover, the IC50 in assay [3] is greater than 62.5 µg/mL.

(Values after ChEMBL document CHEMBL3232709, “Facile synthesis of benzonitrile/nicotinonitrile based s-triazines as new potential antimycobacterial agents” (Eur J Med Chem, 2014).)
